Reference: ChEMBL document CHEMBL3860038, “Discovery of (R,E)-N-(7-Chloro-1-(1-[4-(dimethylamino)but-2-enoyl]azepan-3-yl)-1H-benzo[d]imidazol-2-yl)-2-methylisonicotinamide (EGF816), a Novel, Potent, and WT Sparing Covalent Inhibitor of Oncogenic (L858R, ex19del) and Resistant (T790M) EGFR Mutants for the Treatment of EGFR Mutant …” (J Med Chem, 2016)
≈ marks a conversion by molar mass, not a printed value. Blank lines part the entries; values can stand above or below the compound they belong to.

Assays:
[1] = Clearance in balb/c mouse at 5 mg/kg, iv by liquid chromatography-tandem mass spectrometry relative to liver blood flow; assay type: ADME, organism-based; conditions: in vivo
[2] = Oral bioavailability in Wistar rat at 10 mg/kg by liquid chromatography-tandem mass spectrometry; assay type: ADME, organism-based; conditions: in vivo
In short: (§1)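 Rodent PK in male balb/c mice and male Wistar rats; plasma drug levels by LC-MS/MS. Mouse oral dosing at 20 mg/kg, with compounds given as a 0.5% methylcellulose/0.5% Tween 80 suspension or as solutions (PEG300/D5W, or ethanol/PEG300 with Solutol or D5W), depending on compound.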

[3] = tested on: Mus musculus; assay: Toxicity in human NCI-H1975 cells xenografted Foxn1 nude mouse assessed as change in body weight at 50 mg/kg, po qd for 5 days (reference value: […]); assay type: organism-based; conditions: in vivo, 120 h
[4] = Volume of distribution at steady state in balb/c mouse at 5 mg/kg, iv by liquid chromatography-tandem mass spectrometry; assay type: ADME, organism-based; conditions: in vivo, read-out: Vdss
In short: (§2)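 Male animals (balb/c mice or Wistar rats) were used. Compound levels in plasma were measured by LC-MS/MS.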

[5] = Cmax in Wistar rat at 10 mg/kg, po by liquid chromatography-tandem mass spectrometry; assay type: ADME, organism-based; set-up: dose 10 mg/kg, route oral; conditions: in vivo; in short: as §1
[6] = Tmax in Wistar rat at 10 mg/kg, po by liquid chromatography-tandem mass spectrometry; assay type: ADME, organism-based; conditions: in vivo; in short: as §1
[7] = Clearance in balb/c mouse at 5 mg/kg, iv by liquid chromatography-tandem mass spectrometry; assay type: ADME, organism-based; conditions: in vivo; in short: as §1
[8] = Oral bioavailability in balb/c mouse at 20 mg/kg by liquid chromatography-tandem mass spectrometry; assay type: ADME, organism-based; conditions: in vivo; in short: as §1
[9] = target: Cytochrome P450 3A4 (Homo sapiens, UniProt P08684); assay: Inhibition of CYP3A4 (unknown origin); assay type: ADME
Cytochrome P450 3A4, sequence (P08684 whole entry): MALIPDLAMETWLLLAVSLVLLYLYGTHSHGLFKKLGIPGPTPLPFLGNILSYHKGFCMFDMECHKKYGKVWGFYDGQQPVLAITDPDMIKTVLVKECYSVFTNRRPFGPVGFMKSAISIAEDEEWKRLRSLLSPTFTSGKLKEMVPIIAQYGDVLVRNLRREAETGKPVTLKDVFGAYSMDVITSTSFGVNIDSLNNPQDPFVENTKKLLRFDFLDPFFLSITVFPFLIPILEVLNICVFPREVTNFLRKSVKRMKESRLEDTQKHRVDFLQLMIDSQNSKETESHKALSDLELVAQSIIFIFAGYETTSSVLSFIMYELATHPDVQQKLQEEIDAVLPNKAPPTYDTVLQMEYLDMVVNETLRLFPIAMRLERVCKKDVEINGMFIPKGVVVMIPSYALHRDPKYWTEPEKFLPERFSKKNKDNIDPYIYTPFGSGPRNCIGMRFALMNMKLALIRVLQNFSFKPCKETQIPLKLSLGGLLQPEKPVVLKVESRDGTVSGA

[10] = organism: Homo sapiens; assay: Antitumor activity in NSCLC patient assessed as response rate; assay type: functional
[11] = Intrinsic clearance in mouse liver microsomes; assay type: ADME; conditions: read-out: CLH
[12] = AUC in Wistar rat at 10 mg/kg, po by liquid chromatography-tandem mass spectrometry; assay type: ADME, organism-based; conditions: in vivo; in short: as §1
[13] = target: Cytochrome P450 2C9 (Homo sapiens, UniProt P11712); assay: Inhibition of CYP2C9 (unknown origin); assay type: ADME
Cytochrome P450 2C9, sequence (P11712 whole entry): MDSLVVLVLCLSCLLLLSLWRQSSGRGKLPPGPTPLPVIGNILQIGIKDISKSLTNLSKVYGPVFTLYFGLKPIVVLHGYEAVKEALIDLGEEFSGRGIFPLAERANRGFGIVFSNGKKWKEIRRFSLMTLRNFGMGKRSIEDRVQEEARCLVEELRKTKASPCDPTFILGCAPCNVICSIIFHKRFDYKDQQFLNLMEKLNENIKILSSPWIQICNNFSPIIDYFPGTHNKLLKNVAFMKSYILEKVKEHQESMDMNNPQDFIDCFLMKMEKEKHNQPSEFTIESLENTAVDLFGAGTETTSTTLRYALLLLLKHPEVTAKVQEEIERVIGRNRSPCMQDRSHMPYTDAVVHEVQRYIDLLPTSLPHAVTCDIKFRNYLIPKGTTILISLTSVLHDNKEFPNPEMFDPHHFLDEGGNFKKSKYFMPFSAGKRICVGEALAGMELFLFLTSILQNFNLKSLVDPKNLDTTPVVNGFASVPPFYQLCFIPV

[14] = Time duration during which free plasma concentration stays above in-vitro IC50 level in human NCI-H1975 cells xenografted Foxn1 nude mouse at 50 mg/kg, po qd for 5 days; assay type: ADME, organism-based; conditions: in vivo, 120 h
In short: (§3)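 H1975 xenografts in Foxn1 nude mice, oral dosing once daily for 5 days. Plasma sampled after the last dose on day 5, at 30 min, 3 h, 7 h and 24 h. Free drug exposure was compared with in vitro cellular IC50 across the dosing interval.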

[15] = Antitumor activity against human NCI-H1975 cells xenografted in Foxn1 nude mouse assessed as reduction in tumor volume at 25 mg/kg, po qd for 5 days relative to untreated control; assay type: functional
In short: (§4)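 Female Foxn1 nude mice, H1975 cells inoculated subcutaneously. Randomized into groups once tumors reached 150−200 mm³, then dosed by oral gavage once daily for 5 days in 0.5% MC/0.5% Tween80 suspension (10 μL/g). Tumor volumes by caliper, (length × width × width)/2. %T/C = 100 × ΔT/ΔC, or % regression = 100 × ΔT/T_initial when ΔT < 0. Body weight recorded daily.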

[16] = Inhibition of EGFR E746 to A750 deletion mutant phosphorylation in human patient derived HCC827 cells incubated for 3 hrs by ELISA method; assay type: cell-based; conditions: HCC827, 3 h
In short: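 HCC827 cells plated at 7500/well in 5% FBS/RPMI and left overnight at 37 °C. Then 3 h with a 12-point compound dilution series, no EGF stimulation. Lysed in Triton/protease/phosphatase-inhibitor buffer. Phospho-EGFR (Y1173) read by sandwich ELISA: anti-EGFR capture, anti-phospho-EGFR, anti-rabbit-HRP, chemiluminescence. IC50 from at least duplicates.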

[17] = Clearance in Wistar rat at 3 mg/kg, iv by liquid chromatography-tandem mass spectrometry; assay type: ADME, organism-based; conditions: in vivo; in short: as §1
[18] = Cmax in balb/c mouse at 20 mg/kg, po by liquid chromatography-tandem mass spectrometry; assay type: ADME, organism-based; set-up: dose 20 mg/kg, route oral; conditions: in vivo; in short: as §1
[19] = Volume of distribution at steady state in Wistar rat at 3 mg/kg, iv by liquid chromatography-tandem mass spectrometry; assay type: ADME, organism-based; conditions: in vivo, read-out: Vdss; in short: as §2
[20] = Mean residence time in Wistar rat at 3 mg/kg, iv by liquid chromatography-tandem mass spectrometry; assay type: ADME, organism-based; conditions: in vivo
[21] = Aqueous solubility of the compound at pH 6.8; assay type: physicochemical
[22] = AUC in balb/c mouse at 20 mg/kg, po by liquid chromatography-tandem mass spectrometry; assay type: ADME, organism-based; conditions: in vivo; in short: as §1
[23] = Clearance in Wistar rat at 3 mg/kg, iv by liquid chromatography-tandem mass spectrometry relative to liver blood flow; assay type: ADME, organism-based; conditions: in vivo
[24] = AUC in balb/c mouse at 5 mg/kg, iv by liquid chromatography-tandem mass spectrometry; assay type: ADME, organism-based; conditions: in vivo
[25] = AUC in Wistar rat at 3 mg/kg, iv by liquid chromatography-tandem mass spectrometry; assay type: ADME, organism-based; conditions: in vivo
[26] = tested on: Mus musculus; assay: Toxicity in human NCI-H1975 cells xenografted Foxn1 nude mouse assessed as change in body weight at 25 mg/kg, po qd for 5 days (reference value: […]); assay type: organism-based; conditions: in vivo, 120 h
[27] = Intrinsic clearance in human liver microsomes; assay type: ADME; conditions: read-out: CLH
[28] = target: Cytochrome P450 2D6 (Homo sapiens, UniProt P10635); assay: Inhibition of CYP2D6 (unknown origin); assay type: ADME
Cytochrome P450 2D6, sequence (P10635 whole entry): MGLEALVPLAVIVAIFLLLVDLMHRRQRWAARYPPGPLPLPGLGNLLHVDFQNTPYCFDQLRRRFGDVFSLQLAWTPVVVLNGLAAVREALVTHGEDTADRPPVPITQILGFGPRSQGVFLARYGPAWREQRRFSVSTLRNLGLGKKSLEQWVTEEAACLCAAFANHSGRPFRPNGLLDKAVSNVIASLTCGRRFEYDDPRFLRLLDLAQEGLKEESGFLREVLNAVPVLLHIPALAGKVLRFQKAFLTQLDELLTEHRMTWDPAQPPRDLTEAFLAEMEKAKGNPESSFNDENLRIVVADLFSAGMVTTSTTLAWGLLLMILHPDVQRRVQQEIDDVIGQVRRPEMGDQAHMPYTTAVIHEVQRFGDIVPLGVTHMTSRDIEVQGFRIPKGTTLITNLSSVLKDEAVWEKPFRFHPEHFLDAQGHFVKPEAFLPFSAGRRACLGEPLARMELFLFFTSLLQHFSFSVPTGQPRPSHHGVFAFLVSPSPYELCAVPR

[29] = organism: Homo sapiens; assay: Antitumor activity in NSCLC patient assessed as disease control rate; assay type: functional
[30] = Mean residence time in balb/c mouse at 5 mg/kg, iv by liquid chromatography-tandem mass spectrometry; assay type: ADME, organism-based; conditions: in vivo
[31] = Tmax in balb/c mouse at 20 mg/kg, po by liquid chromatography-tandem mass spectrometry; assay type: ADME, organism-based; conditions: in vivo; in short: as §1
[32] = Antitumor activity against human NCI-H1975 cells xenografted in Foxn1 nude mouse assessed as reduction in tumor volume at 50 mg/kg, po qd for 5 days relative to untreated control; assay type: functional; in short: as §4
[33] = Time duration during which free plasma concentration stays above in-vitro IC50 level in human NCI-H1975 cells xenografted Foxn1 nude mouse at 25 mg/kg, po qd for 5 days; assay type: ADME, organism-based; conditions: in vivo, 120 h; in short: as §3
[34] = tested on: NCI-H1975; assay: Antitumor activity against human NCI-H1975 cells xenografted in Foxn1 nude mouse assessed as reduction in tumor volume dosed orally once daily for 5 days relative to untreated control; assay type: functional, organism-based; in short: as §4
[35] = target: Epidermal growth factor receptor (Homo sapiens, UniProt P00533, L858R/T790M); assay: Inhibition of EGFR L858R/T790M mutant phosphorylation in human patient derived H1975 cells incubated for 3 hrs by ELISA method; assay type: cell-based
Epidermal growth factor receptor (Homo sapiens, UniProt P00533, L858R/T790M), sequence (P00533 25-1210 T790M/L858R limits assumed): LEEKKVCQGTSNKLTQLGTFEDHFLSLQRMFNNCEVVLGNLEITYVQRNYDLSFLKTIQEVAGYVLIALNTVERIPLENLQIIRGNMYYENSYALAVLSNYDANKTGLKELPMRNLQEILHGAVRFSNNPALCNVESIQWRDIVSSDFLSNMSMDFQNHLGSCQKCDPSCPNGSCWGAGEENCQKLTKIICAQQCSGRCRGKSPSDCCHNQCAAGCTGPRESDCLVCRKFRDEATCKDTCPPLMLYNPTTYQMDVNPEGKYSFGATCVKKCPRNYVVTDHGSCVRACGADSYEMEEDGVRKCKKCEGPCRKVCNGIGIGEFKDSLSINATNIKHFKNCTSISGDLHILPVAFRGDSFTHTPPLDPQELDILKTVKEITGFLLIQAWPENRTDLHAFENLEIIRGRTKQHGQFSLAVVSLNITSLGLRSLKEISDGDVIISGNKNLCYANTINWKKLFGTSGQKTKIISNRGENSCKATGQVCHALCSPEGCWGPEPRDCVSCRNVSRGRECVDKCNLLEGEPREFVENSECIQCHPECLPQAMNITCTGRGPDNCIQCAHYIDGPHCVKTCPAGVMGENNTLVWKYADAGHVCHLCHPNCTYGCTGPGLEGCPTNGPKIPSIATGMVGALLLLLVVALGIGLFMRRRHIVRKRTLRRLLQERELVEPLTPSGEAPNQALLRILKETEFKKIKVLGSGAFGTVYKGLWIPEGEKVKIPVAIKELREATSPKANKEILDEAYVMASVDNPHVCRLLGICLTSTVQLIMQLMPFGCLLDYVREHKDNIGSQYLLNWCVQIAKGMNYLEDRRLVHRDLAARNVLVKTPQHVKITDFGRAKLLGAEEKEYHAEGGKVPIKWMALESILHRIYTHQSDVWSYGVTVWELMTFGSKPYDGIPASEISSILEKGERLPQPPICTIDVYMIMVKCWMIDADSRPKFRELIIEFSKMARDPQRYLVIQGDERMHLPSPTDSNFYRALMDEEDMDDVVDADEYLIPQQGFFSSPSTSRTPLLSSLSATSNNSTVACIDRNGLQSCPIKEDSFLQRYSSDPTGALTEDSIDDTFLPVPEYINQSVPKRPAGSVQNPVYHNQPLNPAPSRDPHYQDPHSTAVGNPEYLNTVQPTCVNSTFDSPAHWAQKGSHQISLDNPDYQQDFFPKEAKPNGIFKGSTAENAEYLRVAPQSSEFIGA

[36] = Glutathione reactivity assessed as GSH adduct formation incubated for 1 hr using 10 mM glutathione
In short: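 Compound incubated 1 h with 10 mM glutathione; GSH adduct formation measured.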

[37] = Antitumor activity against human NCI-H1975 cells xenografted in Foxn1 nude mouse assessed as reduction in tumor volume at 20 mg/kg, po qd for 5 days relative to untreated control; assay type: functional; in short: as §4
[38] = target: Epidermal growth factor receptor (Homo sapiens, UniProt P00533, L858R); assay: Inhibition of EGFR L858R mutant phosphorylation in human patient derived H3255 cells incubated for 3 hrs by ELISA method; assay type: cell-based
Epidermal growth factor receptor (Homo sapiens, UniProt P00533, L858R), sequence (P00533 25-1210 L858R limits assumed): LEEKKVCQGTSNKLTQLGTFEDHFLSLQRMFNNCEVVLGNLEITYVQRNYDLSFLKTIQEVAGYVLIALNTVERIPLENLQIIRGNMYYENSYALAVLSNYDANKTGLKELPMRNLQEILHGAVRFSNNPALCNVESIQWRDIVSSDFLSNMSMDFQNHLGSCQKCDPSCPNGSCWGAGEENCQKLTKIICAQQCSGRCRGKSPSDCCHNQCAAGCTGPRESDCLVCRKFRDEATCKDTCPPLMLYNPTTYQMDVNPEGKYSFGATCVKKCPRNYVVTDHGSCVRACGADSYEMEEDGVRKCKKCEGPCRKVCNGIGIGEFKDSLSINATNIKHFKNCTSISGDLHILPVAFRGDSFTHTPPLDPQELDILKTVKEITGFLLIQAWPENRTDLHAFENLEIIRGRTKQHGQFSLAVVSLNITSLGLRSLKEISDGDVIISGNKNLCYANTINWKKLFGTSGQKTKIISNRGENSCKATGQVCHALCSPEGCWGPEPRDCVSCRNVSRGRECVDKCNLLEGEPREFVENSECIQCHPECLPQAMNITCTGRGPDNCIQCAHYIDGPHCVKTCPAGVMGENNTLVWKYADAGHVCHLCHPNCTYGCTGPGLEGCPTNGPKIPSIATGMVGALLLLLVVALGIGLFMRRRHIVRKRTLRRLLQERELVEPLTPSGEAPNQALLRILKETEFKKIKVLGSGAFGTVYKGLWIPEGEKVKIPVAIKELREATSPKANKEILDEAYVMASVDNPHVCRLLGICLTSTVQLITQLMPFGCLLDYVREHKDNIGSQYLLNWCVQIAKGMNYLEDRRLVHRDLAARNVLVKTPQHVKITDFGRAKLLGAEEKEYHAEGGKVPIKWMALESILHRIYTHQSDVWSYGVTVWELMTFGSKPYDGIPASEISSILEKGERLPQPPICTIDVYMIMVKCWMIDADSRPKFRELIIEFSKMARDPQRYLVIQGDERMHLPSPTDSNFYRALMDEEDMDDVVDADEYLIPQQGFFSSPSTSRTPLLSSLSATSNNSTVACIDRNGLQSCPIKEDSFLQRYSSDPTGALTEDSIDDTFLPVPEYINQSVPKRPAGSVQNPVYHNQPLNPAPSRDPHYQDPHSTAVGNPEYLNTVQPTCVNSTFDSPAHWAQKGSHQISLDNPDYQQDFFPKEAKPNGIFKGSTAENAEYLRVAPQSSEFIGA

[39] = tested on: Mus musculus; assay: Toxicity in human NCI-H1975 cells xenografted Foxn1 nude mouse assessed as change in body weight at 20 mg/kg, po qd for 5 days (reference value: […]); assay type: organism-based; conditions: in vivo, 120 h
[40] = Time duration during which free plasma concentration stays above in-vitro IC50 level in human NCI-H1975 cells xenografted Foxn1 nude mouse at 20 mg/kg, po qd for 5 days; assay type: ADME, organism-based; conditions: in vivo, 120 h; in short: as §3
[41] = target: Epidermal growth factor receptor (Homo sapiens, UniProt P00533); assay: Inhibition of wild type EGFR phosphorylation in human HaCaT cells incubated for 3 hrs by ELISA method; assay type: cell-based
Epidermal growth factor receptor (Homo sapiens, UniProt P00533), sequence (P00533 whole entry): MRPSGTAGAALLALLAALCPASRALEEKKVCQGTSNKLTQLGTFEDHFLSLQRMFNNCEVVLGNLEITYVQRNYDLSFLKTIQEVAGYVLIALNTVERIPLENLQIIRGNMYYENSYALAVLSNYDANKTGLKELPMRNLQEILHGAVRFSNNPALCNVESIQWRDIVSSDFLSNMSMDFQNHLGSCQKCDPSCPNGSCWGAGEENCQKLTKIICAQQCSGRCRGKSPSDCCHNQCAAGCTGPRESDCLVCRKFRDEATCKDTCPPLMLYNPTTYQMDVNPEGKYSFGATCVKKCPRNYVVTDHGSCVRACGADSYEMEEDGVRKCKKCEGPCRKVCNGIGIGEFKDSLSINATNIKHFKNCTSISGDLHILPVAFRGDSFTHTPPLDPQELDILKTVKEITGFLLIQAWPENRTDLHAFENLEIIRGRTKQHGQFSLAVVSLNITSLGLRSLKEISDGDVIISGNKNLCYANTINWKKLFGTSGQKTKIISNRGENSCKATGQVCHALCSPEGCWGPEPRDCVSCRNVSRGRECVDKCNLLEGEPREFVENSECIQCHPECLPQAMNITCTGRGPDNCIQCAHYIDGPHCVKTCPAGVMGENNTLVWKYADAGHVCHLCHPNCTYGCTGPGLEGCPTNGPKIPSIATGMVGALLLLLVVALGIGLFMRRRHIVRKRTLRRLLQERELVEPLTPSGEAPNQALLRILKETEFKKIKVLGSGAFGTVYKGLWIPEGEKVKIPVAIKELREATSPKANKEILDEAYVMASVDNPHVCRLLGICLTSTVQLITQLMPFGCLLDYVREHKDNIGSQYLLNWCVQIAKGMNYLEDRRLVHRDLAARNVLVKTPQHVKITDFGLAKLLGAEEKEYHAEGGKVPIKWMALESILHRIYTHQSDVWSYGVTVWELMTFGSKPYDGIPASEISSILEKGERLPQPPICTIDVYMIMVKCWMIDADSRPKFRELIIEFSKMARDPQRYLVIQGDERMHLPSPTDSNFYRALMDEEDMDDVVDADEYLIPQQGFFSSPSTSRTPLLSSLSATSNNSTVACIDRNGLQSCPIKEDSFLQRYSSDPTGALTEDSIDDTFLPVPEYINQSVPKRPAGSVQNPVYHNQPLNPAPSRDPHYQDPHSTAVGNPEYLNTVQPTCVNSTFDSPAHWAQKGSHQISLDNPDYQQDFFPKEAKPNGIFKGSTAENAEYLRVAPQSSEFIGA

CL [1]: 35%
bioavailability [2]: 55%
Vd [4]: 2.8 L/kg
Cmax [5]: 987 nM
Tmax [6]: 3 h
clearance [7]: 31.6 mL/min/kg
bioavailability [8]: 60%
IC50 [9]: > 25000 nM
microsomal CLint [11]: 66 µL/min/mg
AUC [12]: 12 µM·h
IC50 [13]: > 25000 nM
Time [14]: <= 14 hr
IC50 [16]: 1.52 nM
clearance [17]: 15.7 mL/min/kg
Cmax [18]: 2940 nM
Vd [19]: 2.4 L/kg
MRT [20]: 2.6 h
solubility [21]: > 175 µM
AUC [22]: 12.8 µM·h
CL [23]: 30%
AUC [24]: 5.34 µM·h
AUC [25]: 6.53 µM·h
microsomal CLint [27]: 34 µL/min/mg
IC50 [28]: 7000 nM
MRT [30]: 1.5 h
Tmax [31]: 0.83 h
Time [33]: <= 14 hr
SMILES: Cc1cc(C(=O)Nc2nc3cccc(Cl)c3n2[C@@H]2CCCCN(C(=O)/C=C/CN(C)C)C2)ccn1 [NAZARTINIB]
Activity [3]: 3.8%
Activity [10]: 60%
T/C [15]: -32%
Activity [26]: 5.3%
Activity [29]: 93%
T/C [32]: -72%

clearance [7]: 62.5 mL/min/kg
bioavailability [8]: 27%
IC50 [9]: > 25000 nM
microsomal CLint [11]: 96 µL/min/mg
IC50 [13]: > 25000 nM
Time [14]: <= 14 hr
IC50 [35]: 1.51 nM
IC50 [16]: 1.48 nM
solubility [21]: 12.7 µM (≈ 6.71 µg/mL)
AUC [22]: 2.84 µM·h
microsomal CLint [27]: 71 µL/min/mg
IC50 [28]: 6100 nM
IC50 [38]: 2.65 nM
Time [40]: <= 14 hr
IC50 [41]: 72 nM
SMILES: Cc1cccc2nc(NC(=O)c3ccnc(C(F)(F)F)c3)n([C@@H]3CCCCN(C(=O)/C=C/CN(C)C)C3)c12
Activity [34]: Dose-dependent effect
Activity [3]: -3.5%
Drug metabolism [36]: < 5%
T/C [37]: -31%
Activity [39]: -0.3%
T/C [32]: -64%
